Results published in ChEMBL document CHEMBL1208724, “A new group of oxime carbamates as reversible inhibitors of fatty acid amide hydrolase” (Bioorg Med Chem Lett, 2010).
pIC50: −log10 of the molar value. Each block holds one compound with its values, some of them ahead of it. The source made the active and inactive calls. The calls are words filed in the database; no cut-off is given here.

How the values were obtained:
[1] = target: T1, Fatty-acid amide hydrolase 1 (Mus musculus, UniProt O08914); test: Inhibition of mouse brain FAAH assessed as conversion of [3H-ethanolamine]AEA to [3H]ethanolamine by scintillation counting
T1 sequence (O08914 whole entry): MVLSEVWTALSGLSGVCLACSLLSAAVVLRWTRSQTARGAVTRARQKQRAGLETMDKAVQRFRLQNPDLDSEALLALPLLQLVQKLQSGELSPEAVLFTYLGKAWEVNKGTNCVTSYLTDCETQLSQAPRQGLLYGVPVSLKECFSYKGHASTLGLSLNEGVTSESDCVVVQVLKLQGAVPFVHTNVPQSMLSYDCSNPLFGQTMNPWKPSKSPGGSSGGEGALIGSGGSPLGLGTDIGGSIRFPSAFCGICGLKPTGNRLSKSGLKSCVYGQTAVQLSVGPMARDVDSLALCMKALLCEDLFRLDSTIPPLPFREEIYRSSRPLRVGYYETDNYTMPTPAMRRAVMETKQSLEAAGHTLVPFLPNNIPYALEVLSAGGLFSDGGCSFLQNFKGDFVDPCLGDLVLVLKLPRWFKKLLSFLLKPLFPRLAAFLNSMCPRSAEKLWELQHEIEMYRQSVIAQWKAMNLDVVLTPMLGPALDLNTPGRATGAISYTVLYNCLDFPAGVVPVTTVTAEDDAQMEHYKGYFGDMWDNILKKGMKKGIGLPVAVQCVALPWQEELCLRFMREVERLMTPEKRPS

Vasopressin V1a receptor = Vasopressin V1a receptor (Homo sapiens, UniProt P37288); test: Displacement of [3H]AVP from human recombinant V1a receptor expressed in H recombinant CHO cells; format: cell-based
B2 bradykinin receptor = B2 bradykinin receptor (Homo sapiens, UniProt P30411); test: Displacement of [3H]bradykinin from human recombinant bradykinin B2 receptor expressed in CHO cells; format: cell-based
[2] = target: 5-hydroxytryptamine receptor 1A (Homo sapiens, UniProt P08908); test: Displacement of [3H]8-OH-DPAT from human recombinant 5HT1A receptor expressed in HEK293 cells; format: cell-based
Sequence of 5-hydroxytryptamine receptor 1A (P08908 whole entry): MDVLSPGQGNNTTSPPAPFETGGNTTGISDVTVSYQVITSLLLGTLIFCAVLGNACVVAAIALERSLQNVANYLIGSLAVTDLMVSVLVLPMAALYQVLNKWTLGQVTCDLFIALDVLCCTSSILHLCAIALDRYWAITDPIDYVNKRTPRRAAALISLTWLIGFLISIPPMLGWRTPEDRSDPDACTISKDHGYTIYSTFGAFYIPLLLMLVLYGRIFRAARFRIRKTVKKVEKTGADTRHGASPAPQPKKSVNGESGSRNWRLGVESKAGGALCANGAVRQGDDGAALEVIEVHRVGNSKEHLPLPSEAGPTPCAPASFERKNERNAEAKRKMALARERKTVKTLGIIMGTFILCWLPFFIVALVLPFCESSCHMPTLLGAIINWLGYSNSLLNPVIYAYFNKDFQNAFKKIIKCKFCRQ

[3] = target: Small conductance calcium-activated potassium channel protein 1 (Rattus norvegicus, UniProt P70606); test: Displacement of [125I]apamin from SK+Ca channel in rat cerebral cortex; format: tissue-based
[4] = Displacement of [3H]DADLE from human recombinant delta 2 opioid receptor expressed in CHO cells; format: cell-based
[5] = target: 5-hydroxytryptamine receptor 3A (Homo sapiens, UniProt P46098); test: Displacement of [3H]BRL 43694 from human recombinant 5HT3 receptor expressed in CHO cells; format: cell-based
[6] = target: Type-1 angiotensin II receptor (Homo sapiens, UniProt P30556); test: Displacement of [125I][Sar1,Ile8]-AT II from human recombinant AT1 receptor expressed in HEK293 cells; format: cell-based
Sequence of Type-1 angiotensin II receptor (P30556 whole entry): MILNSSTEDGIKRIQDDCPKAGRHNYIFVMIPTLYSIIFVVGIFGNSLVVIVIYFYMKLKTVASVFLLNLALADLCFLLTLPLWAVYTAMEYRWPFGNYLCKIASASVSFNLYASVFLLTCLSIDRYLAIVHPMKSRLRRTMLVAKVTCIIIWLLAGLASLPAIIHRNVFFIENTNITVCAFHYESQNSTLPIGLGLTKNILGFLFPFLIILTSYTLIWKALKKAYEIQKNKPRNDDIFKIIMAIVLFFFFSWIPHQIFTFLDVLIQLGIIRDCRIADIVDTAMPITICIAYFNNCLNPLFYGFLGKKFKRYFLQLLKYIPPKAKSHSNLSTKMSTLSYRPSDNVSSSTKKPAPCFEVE

Cannabinoid receptor 1 = Cannabinoid receptor 1 (Mus musculus, UniProt P47746); test: Inhibition of mouse brain CB1 receptor
Nociceptin receptor = Nociceptin receptor (Homo sapiens, UniProt P41146); test: Displacement of [3H]nociceptin from human recombinant ORL1 receptor expressed in H recombinant HEK293 cells; format: cell-based
[7] = target: Transient receptor potential cation channel subfamily V member 1 (Mus musculus, UniProt Q704Y3); test: Inhibition of mouse TRPV1 receptor
[8] = Displacement of [125I]VIP from human recombinant VIP receptor expressed in H recombinant CHO cells; format: cell-based
[9] = Displacement of [3H]GABA from GABA receptor in rat cerebral cortex; format: tissue-based
[10] = target: Neurotensin receptor type 1 (Homo sapiens, UniProt P30989); test: Displacement of [125I]Tyr3-neurotensin from human recombinant NT1 receptor expressed in H recombinant CHO cells; format: cell-based
Adenosine receptor A1 = Adenosine receptor A1 (Homo sapiens, UniProt P30542); test: Displacement of [3H]DPCPX from human recombinant A1 receptor expressed in CHO cells; format: cell-based
Sequence of Adenosine receptor A1 (P30542 whole entry): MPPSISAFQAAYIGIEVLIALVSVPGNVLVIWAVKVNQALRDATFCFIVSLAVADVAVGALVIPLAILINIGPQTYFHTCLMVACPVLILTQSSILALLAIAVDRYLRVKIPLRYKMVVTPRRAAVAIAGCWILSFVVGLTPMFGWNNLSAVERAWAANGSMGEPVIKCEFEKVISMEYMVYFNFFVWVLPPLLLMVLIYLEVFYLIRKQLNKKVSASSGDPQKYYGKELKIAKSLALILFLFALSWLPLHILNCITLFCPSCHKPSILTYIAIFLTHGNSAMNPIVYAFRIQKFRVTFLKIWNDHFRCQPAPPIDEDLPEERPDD

[11] = target: Melatonin receptor type 1A (Homo sapiens, UniProt P48039); test: Displacement of [125I]2-iodomelatonin from human recombinant MT1 receptor expressed in CHO cells; format: cell-based
Endothelin-1 receptor = Endothelin-1 receptor (Homo sapiens, UniProt P25101); test: Displacement of [125I]endothelin-1 from human recombinant ETA receptor expressed in CHO cells; format: cell-based
Sequence of Endothelin-1 receptor (P25101 whole entry): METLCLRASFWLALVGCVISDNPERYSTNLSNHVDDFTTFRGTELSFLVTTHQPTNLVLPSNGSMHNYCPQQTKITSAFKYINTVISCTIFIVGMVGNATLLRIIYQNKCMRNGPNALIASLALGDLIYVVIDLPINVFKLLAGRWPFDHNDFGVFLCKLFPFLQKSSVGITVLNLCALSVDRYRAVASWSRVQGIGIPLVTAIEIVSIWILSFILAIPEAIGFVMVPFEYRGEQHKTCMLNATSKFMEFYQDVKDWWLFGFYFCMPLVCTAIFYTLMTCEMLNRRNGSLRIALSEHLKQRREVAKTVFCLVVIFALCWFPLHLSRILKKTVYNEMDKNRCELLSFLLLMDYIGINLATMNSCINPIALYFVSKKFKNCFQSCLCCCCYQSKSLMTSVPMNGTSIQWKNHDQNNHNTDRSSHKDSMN

Thromboxane A2 receptor = Thromboxane A2 receptor (Homo sapiens, UniProt P21731); test: Displacement of [3H]SQ 29548 from human recombinant TXA2 receptor expressed in HEK293 cells; format: cell-based
[12] = target: Muscarinic acetylcholine receptor M3 (Homo sapiens, UniProt P20309); test: Displacement of [3H]4-DAMP from human recombinant muscarinic M3 receptor expressed in CHO cells; format: cell-based
Sequence of Muscarinic acetylcholine receptor M3 (P20309 whole entry): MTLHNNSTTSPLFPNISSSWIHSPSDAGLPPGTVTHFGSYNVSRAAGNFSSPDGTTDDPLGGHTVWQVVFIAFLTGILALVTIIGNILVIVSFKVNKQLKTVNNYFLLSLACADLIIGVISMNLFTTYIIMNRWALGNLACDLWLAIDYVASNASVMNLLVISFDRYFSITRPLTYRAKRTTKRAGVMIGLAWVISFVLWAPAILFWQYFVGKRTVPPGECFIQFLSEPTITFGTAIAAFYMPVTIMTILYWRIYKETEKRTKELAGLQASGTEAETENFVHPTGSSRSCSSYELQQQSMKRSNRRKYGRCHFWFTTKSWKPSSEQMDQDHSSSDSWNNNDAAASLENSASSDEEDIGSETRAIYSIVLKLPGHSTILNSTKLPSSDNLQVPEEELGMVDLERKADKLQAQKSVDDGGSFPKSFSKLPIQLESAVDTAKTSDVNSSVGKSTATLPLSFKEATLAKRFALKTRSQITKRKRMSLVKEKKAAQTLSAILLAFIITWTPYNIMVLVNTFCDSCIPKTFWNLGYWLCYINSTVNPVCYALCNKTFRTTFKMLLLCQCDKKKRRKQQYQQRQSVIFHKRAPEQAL

Galanin receptor type 2 = Galanin receptor type 2 (Homo sapiens, UniProt O43603); test: Displacement of [125I]Galanin from human recombinant GAL2 receptor expressed in CHO cells; format: cell-based
Sequence of Galanin receptor type 2 (O43603 whole entry): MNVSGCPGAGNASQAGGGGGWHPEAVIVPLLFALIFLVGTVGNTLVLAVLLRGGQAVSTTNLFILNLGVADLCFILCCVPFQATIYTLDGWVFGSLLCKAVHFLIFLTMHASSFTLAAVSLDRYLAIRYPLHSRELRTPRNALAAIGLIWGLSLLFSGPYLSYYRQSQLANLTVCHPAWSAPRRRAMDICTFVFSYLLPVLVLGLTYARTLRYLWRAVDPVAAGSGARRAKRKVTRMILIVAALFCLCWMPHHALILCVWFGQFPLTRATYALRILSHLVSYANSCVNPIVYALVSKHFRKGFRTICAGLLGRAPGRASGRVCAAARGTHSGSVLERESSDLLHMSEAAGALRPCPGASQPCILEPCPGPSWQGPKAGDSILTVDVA

[13] = target: Neuropeptide Y receptor type 2 (Homo sapiens, UniProt P49146); test: Displacement of [125I]peptide YY from human recombinant Y2 receptor expressed in KAN-TS cells; format: cell-based
Substance-K receptor = Substance-K receptor (Homo sapiens, UniProt P21452); test: Displacement of [125I]NKA from human recombinant NK2 receptor expressed in CHO cells; format: cell-based
Adenosine receptor A2a = Adenosine receptor A2a (Homo sapiens, UniProt P29274); test: Displacement of [3H]CGS21680 from human recombinant A2A receptor expressed in HEK293 cells; format: cell-based
Sequence of Adenosine receptor A2a (P29274 whole entry): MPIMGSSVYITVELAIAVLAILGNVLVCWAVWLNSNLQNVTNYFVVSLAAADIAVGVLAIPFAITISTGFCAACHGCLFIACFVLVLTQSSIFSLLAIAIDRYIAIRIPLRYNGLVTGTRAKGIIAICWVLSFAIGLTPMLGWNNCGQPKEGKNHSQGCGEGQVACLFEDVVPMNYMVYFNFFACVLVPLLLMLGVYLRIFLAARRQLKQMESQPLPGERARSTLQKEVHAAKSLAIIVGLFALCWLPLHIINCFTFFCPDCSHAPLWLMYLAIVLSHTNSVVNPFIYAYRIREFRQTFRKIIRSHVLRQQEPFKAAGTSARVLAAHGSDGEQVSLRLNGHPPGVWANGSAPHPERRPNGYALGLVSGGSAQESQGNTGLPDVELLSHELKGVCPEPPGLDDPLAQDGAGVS

Histamine H2 receptor = Histamine H2 receptor (Homo sapiens, UniProt P25021); test: Displacement of [125I]APT from human recombinant histamine H2 receptor expressed in CHO cells; format: cell-based
[14] = target: Adrenergic receptor alpha-2 (Rattus norvegicus, UniProt P22086+P19328+P22909); test: Displacement of [3H][…] from alpha2 receptor in rat cerebral cortex; format: tissue-based
[15] = target: Voltage-gated L-type calcium channel (Rattus norvegicus, UniProt P22002+Q02485+P27732); test: Displacement of [3H](-)D 888 from L-type calcium channel in rat cerebral cortex; format: tissue-based
[16] = target: 5-hydroxytryptamine receptor 7 (Homo sapiens, UniProt P34969); test: Displacement of [3H]LSD from human recombinant 5HT7 receptor expressed in CHO cells; format: cell-based
Mu-type opioid receptor = Mu-type opioid receptor (Homo sapiens, UniProt P35372); test: Displacement of [3H]DAMGO from human recombinant mu opioid receptor expressed in HEK293 cells; format: cell-based
Neuromedin-K receptor = Neuromedin-K receptor (Homo sapiens, UniProt P29371); test: Displacement of [3H]SR 142801 from human recombinant NK3 receptor expressed in CHO cells; format: cell-based
[17] = target: C-X-C chemokine receptor type 2 (Homo sapiens, UniProt P25025); test: Displacement of [125I]IL-8 from human recombinant CXCR2 receptor expressed in HEK293 cells; format: cell-based
[18] = target: Sodium-dependent serotonin transporter (Homo sapiens, UniProt P31645); test: Displacement of [3H]imipramine from human recombinant 5HT transporter expressed in CHO cells; format: cell-based
[19] = Displacement of [125I]Tyr11-somatostatin-14 from human recombinant sst receptor expressed in AtT-20 cells; format: cell-based; conditions: att20
Histamine H1 receptor = Histamine H1 receptor (Homo sapiens, UniProt P35367); test: Displacement of [3H]pyrilamine from human recombinant histamine H1 receptor expressed in HEK293 cells; format: cell-based
[20] = target: Beta-2 adrenergic receptor (Homo sapiens, UniProt P07550); test: Displacement of [3H](-)CGP 12177 from human recombinant beta2 receptor expressed in CHO cells; format: cell-based
Sequence of Beta-2 adrenergic receptor (P07550 whole entry): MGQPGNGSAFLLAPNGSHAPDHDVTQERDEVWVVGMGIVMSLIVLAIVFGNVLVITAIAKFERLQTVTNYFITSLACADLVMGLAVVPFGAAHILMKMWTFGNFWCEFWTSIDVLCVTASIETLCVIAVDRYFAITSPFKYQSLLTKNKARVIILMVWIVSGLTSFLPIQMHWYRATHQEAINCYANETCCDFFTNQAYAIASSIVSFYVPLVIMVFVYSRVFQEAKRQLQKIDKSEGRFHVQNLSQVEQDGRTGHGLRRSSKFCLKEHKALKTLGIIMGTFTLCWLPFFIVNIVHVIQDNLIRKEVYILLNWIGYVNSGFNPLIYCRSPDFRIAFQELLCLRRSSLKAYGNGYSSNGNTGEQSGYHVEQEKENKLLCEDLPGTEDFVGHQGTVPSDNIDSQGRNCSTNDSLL

[21] = target: C-C chemokine receptor type 1 (Homo sapiens, UniProt P32246); test: Displacement of [125I]MIP-1a from human recombinant CCR1 receptor expressed in HEK293 cells; format: cell-based
[22] = target: Adrenergic receptor alpha-1 (Rattus norvegicus, UniProt P15823+P23944+P43140); test: Displacement of [3H]prazosine from alpha1 receptor in rat cerebral cortex; format: tissue-based
[23] = target: N-acyl-phosphatidylethanolamine-hydrolyzing phospholipase D (Mus musculus, UniProt Q8BH82); test: Inhibition of mouse NAPEPLD
[24] = target: Kappa-type opioid receptor (Rattus norvegicus, UniProt P34975); test: Displacement of [3H]U69593 from rat recombinant kappa opioid receptor expressed in CHO cells; format: cell-based
[25] = target: Fatty-acid amide hydrolase 1 (Mus musculus) (UniProt O08914); test: Inhibition of mouse brain FAAH assessed as residual activity
Outline: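 FAAH was pre-incubated 20 min with an excess of inhibitor, then dialyzed 18 h at 4 °C against 20 mM Tris–HCl (pH 7.0). Residual activity was assayed before and after dialysis and compared with untreated controls. In a separate run, enzyme was pre-incubated with inhibitor at room temperature for 0–60 min before substrate turnover was measured. Values are means ± S.D. of three independent experiments.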

[26] = target: Muscarinic acetylcholine receptor M2 (Homo sapiens, UniProt P08172); test: Displacement of [3H]AF-DX 384 from human recombinant muscarinic M2 receptor expressed in CHO cells; format: cell-based
[27] = target: Neuropeptide Y receptor type 1 (Homo sapiens, UniProt P25929); test: Displacement of [125I]peptide YY from human recombinant Y1 receptor expressed in […] cell
Sequence of Neuropeptide Y receptor type 1 (P25929 whole entry): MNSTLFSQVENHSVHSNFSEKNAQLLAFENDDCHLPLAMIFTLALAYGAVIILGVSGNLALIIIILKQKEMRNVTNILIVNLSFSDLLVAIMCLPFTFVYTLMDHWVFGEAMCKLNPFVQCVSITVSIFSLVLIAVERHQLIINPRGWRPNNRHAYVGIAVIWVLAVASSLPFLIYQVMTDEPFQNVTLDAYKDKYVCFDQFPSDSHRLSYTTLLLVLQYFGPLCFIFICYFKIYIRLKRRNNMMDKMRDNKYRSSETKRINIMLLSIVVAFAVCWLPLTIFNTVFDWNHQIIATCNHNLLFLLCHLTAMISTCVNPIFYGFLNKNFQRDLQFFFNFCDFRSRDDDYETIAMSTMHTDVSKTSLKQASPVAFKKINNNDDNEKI

Melanocortin receptor 4 = Melanocortin receptor 4 (Homo sapiens, UniProt P32245); test: Displacement of [125I]NDP-a-MSH from human recombinant MC4 receptor expressed in CHO cells; format: cell-based
Sequence of Melanocortin receptor 4 (P32245 whole entry): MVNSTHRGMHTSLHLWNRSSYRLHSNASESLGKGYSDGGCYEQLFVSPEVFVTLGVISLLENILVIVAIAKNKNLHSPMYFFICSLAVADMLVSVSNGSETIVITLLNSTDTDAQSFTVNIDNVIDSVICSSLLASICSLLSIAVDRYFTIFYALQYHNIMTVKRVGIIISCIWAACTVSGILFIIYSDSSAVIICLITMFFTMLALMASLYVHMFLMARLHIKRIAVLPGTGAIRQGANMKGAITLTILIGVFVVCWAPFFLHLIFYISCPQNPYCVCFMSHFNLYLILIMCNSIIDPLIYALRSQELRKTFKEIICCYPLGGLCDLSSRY

Cannabinoid receptor 2 = Cannabinoid receptor 2 (Mus musculus, UniProt P47936); test: Inhibition of mouse brain CB2 receptor
[28] = target: Cholecystokinin receptor type A (Homo sapiens, UniProt P32238); test: Displacement of [125I]CCK-8 from human recombinant CCKA receptor expressed in CHO cells; format: cell-based
Adenosine receptor A3 = Adenosine receptor A3 (Homo sapiens, UniProt P0DMS8); test: Displacement of [3H]AB-MECA from human recombinant A3 receptor expressed in HEK293 cells; format: cell-based
Sequence of Adenosine receptor A3 (P0DMS8 whole entry): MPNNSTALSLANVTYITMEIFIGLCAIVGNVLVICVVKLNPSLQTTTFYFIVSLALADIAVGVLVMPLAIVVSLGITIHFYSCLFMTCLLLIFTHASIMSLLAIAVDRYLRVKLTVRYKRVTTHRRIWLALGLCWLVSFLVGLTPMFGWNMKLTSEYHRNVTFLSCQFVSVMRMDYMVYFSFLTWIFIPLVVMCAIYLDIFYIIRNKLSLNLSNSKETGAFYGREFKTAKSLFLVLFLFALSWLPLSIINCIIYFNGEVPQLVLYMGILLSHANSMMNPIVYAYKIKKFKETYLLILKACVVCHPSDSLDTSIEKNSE

[29] = target: 5-hydroxytryptamine receptor 2A (Homo sapiens, UniProt P28223); test: Displacement of [3H]Ketanserin from human recombinant 5HT2A receptor expressed in HEK293 cells; format: cell-based
[30] = target: 5-hydroxytryptamine receptor 5A (Homo sapiens, UniProt P47898); test: Displacement of [3H]LSD from human recombinant 5HT5A receptor expressed in CHO cells; format: cell-based
[31] = target: Beta-1 adrenergic receptor (Homo sapiens, UniProt P08588); test: Displacement of [3H](-)CGP 12177 from human recombinant beta-1 receptor expressed in HEK293 cells; format: cell-based
D(1A) dopamine receptor = D(1A) dopamine receptor (Homo sapiens, UniProt P21728); test: Displacement of [3H]SCH 23390 from human recombinant dopamine D1 receptor expressed in CHO cells; format: cell-based
D(2) dopamine receptor = D(2) dopamine receptor (Homo sapiens, UniProt P14416); test: Displacement of [3H]spiperone from human recombinant dopamine D2S receptor expressed in HEK293 cells; format: cell-based
Sequence of D(2) dopamine receptor (P14416 whole entry): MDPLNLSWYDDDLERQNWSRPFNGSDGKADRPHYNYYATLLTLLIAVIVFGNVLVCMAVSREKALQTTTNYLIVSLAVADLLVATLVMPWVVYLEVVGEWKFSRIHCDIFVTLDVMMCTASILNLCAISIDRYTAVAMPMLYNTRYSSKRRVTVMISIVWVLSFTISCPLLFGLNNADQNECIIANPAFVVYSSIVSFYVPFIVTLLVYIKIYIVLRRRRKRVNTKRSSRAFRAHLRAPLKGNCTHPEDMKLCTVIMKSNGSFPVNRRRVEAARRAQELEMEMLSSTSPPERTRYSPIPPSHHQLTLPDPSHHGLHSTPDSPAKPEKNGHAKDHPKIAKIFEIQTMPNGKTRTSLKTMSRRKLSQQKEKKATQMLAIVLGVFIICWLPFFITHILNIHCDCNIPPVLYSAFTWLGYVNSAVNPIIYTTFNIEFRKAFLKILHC

[32] = target: 5-hydroxytryptamine receptor 1B (Rattus norvegicus, UniProt P28564); test: Displacement of [125I]CYP from 5HT1B receptor expressed in rat cerebral cortex; format: tissue-based
[33] = Inhibition of mouse brain AMT
[34] = Displacement of [3H]flunitrazepam from BZD receptor in rat cerebral cortex; format: tissue-based
[35] = target: 5-hydroxytryptamine receptor 6 (Homo sapiens, UniProt P50406); test: Displacement of [3H]LSD from human recombinant 5HT6 receptor expressed in CHO cells; format: cell-based
[36] = target: Muscarinic acetylcholine receptor M1 (Homo sapiens, UniProt P11229); test: Displacement of [3H]pirenzepine from human recombinant muscarinic M1 receptor expressed in CHO cells; format: cell-based
[37] = target: Sodium-dependent dopamine transporter (Homo sapiens, UniProt Q01959); test: Displacement of [3H]BTCP from human recombinant dopamine transporter expressed in CHO cells; format: cell-based

pIC50 [1]: 7.77
SMILES: C/C(=N\OC(=O)Nc1ccc(F)cc1)c1cccc(-c2ccccc2)c1

pIC50 [1]: 7.55
SMILES: COc1ccc(NC(=O)O/N=C(\C)c2cccc(-c3ccccc3)c2)cc1

pIC50 [1]: 6.70
SMILES: C/C(=N\OC(=O)Nc1ccccc1)c1ccc(-c2cccs2)cc1

SMILES: C/C(=N\OC(=O)Nc1ccccc1)c1cccc(-c2cccs2)c1
pIC50 (Vasopressin V1a receptor): < 5.00
pIC50 (B2 bradykinin receptor): < 5.00
pIC50 [2]: 6.00
pIC50 [3]: < 5.00
pIC50 [4]: 6.00
pIC50 [5]: < 5.00
pIC50 [6]: < 5.00
pIC50 (Cannabinoid receptor 1): < 5.00
pIC50 (Nociceptin receptor): < 5.00
pIC50 [7]: < 5.00
pIC50 [8]: < 5.00
pIC50 [9]: < 5.00
pIC50 [10]: < 5.00
pIC50 (Adenosine receptor A1): < 5.00
pIC50 [11]: < 5.00
pIC50 (Endothelin-1 receptor): < 5.00
pIC50 (Thromboxane A2 receptor): < 5.00
pIC50 [12]: < 5.00
pIC50 (Galanin receptor type 2): < 5.00
pIC50 [13]: < 5.00
pIC50 (Substance-K receptor): < 5.00
pIC50 (Adenosine receptor A2a): < 5.00
pIC50 (Histamine H2 receptor): < 5.00
IC50 [14]: > 10 µM
IC50 [15]: > 10 µM
pIC50 [16]: < 5.00
pIC50 (Mu-type opioid receptor): < 5.00
pIC50 (Neuromedin-K receptor): < 5.00
pIC50 [17]: < 5.00
pIC50 [18]: < 5.00
pIC50 [19]: < 5.00
pIC50 (Histamine H1 receptor): < 5.00
pIC50 [20]: < 5.00
pIC50 [21]: < 5.00
IC50 [22]: > 10 µM
pIC50 [23]: < 5.00
pIC50 [24]: < 5.00
inhibition [25]: Active
pIC50 [26]: < 5.00
pIC50 [27]: < 5.00
pIC50 (Melanocortin receptor 4): < 5.00
pIC50 (Cannabinoid receptor 2): 5.00
pIC50 [28]: 6.00
pIC50 (Adenosine receptor A3): 6.00
pIC50 [29]: < 5.00
pIC50 [30]: 6.00
pIC50 [31]: < 5.00
pIC50 (D(1A) dopamine receptor): < 5.00
pIC50 (D(2) dopamine receptor): < 5.00
pIC50 [32]: < 5.00
pIC50 [33]: 7.00
pIC50 [34]: 6.00
pIC50 [35]: < 5.00
pIC50 [36]: < 5.00
pIC50 [1]: 8.10
pIC50 [37]: < 5.00

pIC50 [1]: 7.08
SMILES: C/C(=N\OC(=O)Nc1ccccc1)c1cccc(-c2cccc(C(N)=O)c2)c1
